Measurements published in ChEMBL document CHEMBL4043191, “Discovery of novel inhibitors of multidrug-resistant Acinetobacter baumannii” (2017).
Values after ≈ are worked out from the molar mass of the structure shown.

Columns and labels:
Acinetobacter baumannii [1] = assay: Antimicrobial activity against Acinetobacter baumannii isolate AB3560 incubated for 16 to 20 hrs by broth microdilution method; assay type: functional
Outline: (§1)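 CLSI broth microdilution in CAMHB, twofold dilutions at final 0.250–128 µg/mL, each in triplicate. Overnight colonies from 5% horse blood agar were suspended in PBS to OD600 0.1 and diluted to a starting inoculum of 5 x 10^5 CFU/mL. Incubated 37 °C for 16–20 h. MIC is the lowest concentration with no visible growth. Quality control used E. coli ATCC 25922 with ampicillin. Final DMSO <1%.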

Acinetobacter baumannii [2] = assay: Antimicrobial activity against Acinetobacter baumannii isolate AB5075 assessed as reduction in bacterial colony count at 128 ug/ml incubated for 24 hrs by time kill kinetics assay relative to initial bacterial inoculum; assay type: functional
Outline: (§2)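 Time-kill assay on AB5075. 1 mL CAMHB containing compound at 1, 2, 4 or 8× MIC was seeded with 5–7 x 10^5 CFU/mL and shaken at 37 °C for 24 h. Aliquots taken at 0, 6, 12 and 24 h were serially diluted, plated on LB agar and incubated 24 h at 37 °C before counting. Result given as log10 CFU/mL decrease versus initial inoculum. No-drug control; duplicate runs.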

Acinetobacter baumannii [3] = assay: Antimicrobial activity against Acinetobacter baumannii ATCC AB19606 incubated for 16 to 20 hrs by broth microdilution method; assay type: functional; outline: as §1
Acinetobacter baumannii [4] = assay: Antimicrobial activity against Acinetobacter baumannii isolate AB5075 assessed as reduction in bacterial colony count at 32 ug/ml incubated for 24 hrs by time kill kinetics assay relative to initial bacterial inoculum; assay type: functional; outline: as §2
Acinetobacter baumannii [5] = assay: Antimicrobial activity against Acinetobacter baumannii isolate AB0087 incubated for 16 to 20 hrs by broth microdilution method; assay type: functional; outline: as §1
Acinetobacter baumannii [6] = assay: Antimicrobial activity against Acinetobacter baumannii isolate AB4795 incubated for 16 to 20 hrs by broth microdilution method; assay type: functional; outline: as §1
Acinetobacter baumannii [7] = assay: Antimicrobial activity against Acinetobacter baumannii ATCC AB17978 incubated for 16 to 20 hrs by broth microdilution method; assay type: functional; outline: as §1
Acinetobacter baumannii [8] = assay: Antimicrobial activity against Acinetobacter baumannii isolate AB499 incubated for 16 to 20 hrs by broth microdilution method; assay type: functional; outline: as §1
Acinetobacter baumannii [9] = assay: Antimicrobial activity against Acinetobacter baumannii isolate AB5075 assessed as reduction in bacterial colony count at 16 ug/ml incubated for 24 hrs by time kill kinetics assay relative to initial bacterial inoculum; assay type: functional; outline: as §2
Acinetobacter baumannii [10] = assay: Antimicrobial activity against Acinetobacter baumannii isolate AB5075 assessed as reduction in bacterial colony count at 64 ug/ml incubated for 24 hrs by time kill kinetics assay relative to initial bacterial inoculum; assay type: functional; outline: as §2
Acinetobacter baumannii [11] = assay: Antimicrobial activity against Acinetobacter baumannii isolate AB4957 incubated for 16 to 20 hrs by broth microdilution method; assay type: functional; outline: as §1
Acinetobacter baumannii [12] = assay: Antimicrobial activity against Acinetobacter baumannii isolate AB5075 incubated for 16 to 20 hrs by broth microdilution method; assay type: functional; outline: as §1
Acinetobacter baumannii [13] = assay: Antimicrobial activity against Acinetobacter baumannii isolate AB4052 incubated for 16 to 20 hrs by broth microdilution method; assay type: functional; outline: as §1
Acinetobacter baumannii [14] = assay: Antimicrobial activity against Acinetobacter baumannii isolate AB3638 incubated for 16 to 20 hrs by broth microdilution method; assay type: functional; outline: as §1
Acinetobacter baumannii [15] = assay: Antimicrobial activity against Acinetobacter baumannii isolate AB5674 incubated for 16 to 20 hrs by broth microdilution method; assay type: functional; outline: as §1
Acinetobacter baumannii [16] = assay: Antimicrobial activity against Acinetobacter baumannii isolate AB0967 incubated for 16 to 20 hrs by broth microdilution method; assay type: functional; outline: as §1
Acinetobacter baumannii [17] = assay: Antimicrobial activity against Acinetobacter baumannii isolate AB585 incubated for 16 to 20 hrs by broth microdilution method; assay type: functional; outline: as §1
Acinetobacter baumannii [18] = assay: Antimicrobial activity against Acinetobacter baumannii isolate AB5711 incubated for 16 to 20 hrs by broth microdilution method; assay type: functional; outline: as §1
Acinetobacter baumannii [19] = assay: Antimicrobial activity against Acinetobacter baumannii isolate AB5075 assessed as reduction in bacterial colony count at 32 ug/ml incubated for 30 mins by time kill kinetics assay relative to initial bacterial inoculum
Acinetobacter baumannii [20] = assay: Bactericidal activity against Acinetobacter baumannii isolate AB5075 assessed as reduction in bacterial colony count at 32 ug/ml incubated for 30 mins by time kill kinetics assay relative to initial bacterial inoculum relative to control; parameters: scale not given: the % may be the effect or the level left

Row | MIC (Acinetobacter baumannii [1]) | MIC (Acinetobacter baumannii [3]) | MIC (Acinetobacter baumannii [5]) | MIC (Acinetobacter baumannii [6]) | MIC (Acinetobacter baumannii [7]) | MIC (Acinetobacter baumannii [8]) | MIC (Acinetobacter baumannii [11]) | MIC (Acinetobacter baumannii [12]) | MIC (Acinetobacter baumannii [13]) | MIC (Acinetobacter baumannii [14]) | MIC (Acinetobacter baumannii [15]) | MIC (Acinetobacter baumannii [16]) | MIC (Acinetobacter baumannii [17]) | MIC (Acinetobacter baumannii [18]) | Structure (SMILES) | Activity (Acinetobacter baumannii [2]) | Activity (Acinetobacter baumannii [4]) | Activity (Acinetobacter baumannii [9]) | Activity (Acinetobacter baumannii [10]) | Activity (Acinetobacter baumannii [19]) | Activity (Acinetobacter baumannii [20])
1 | 32 µg/mL (≈ 109 µM) | 16 µg/mL (≈ 54.7 µM) | 4 µg/mL (≈ 13.7 µM) | 8 µg/mL (≈ 27.4 µM) | 16 µg/mL (≈ 54.7 µM) | 1 µg/mL (≈ 3.42 µM) | 32 µg/mL (≈ 109 µM) | 16 µg/mL (≈ 54.7 µM) | 32 µg/mL (≈ 109 µM) | 16 µg/mL (≈ 54.7 µM) | 16 µg/mL (≈ 54.7 µM) | 16 µg/mL (≈ 54.7 µM) | 8 µg/mL (≈ 27.4 µM) | 32 µg/mL (≈ 109 µM) | CCO[C@@H]1CCC[C@H](CC(=O)NNc2ccccc2)[C@H]1O | 1.74 log10CFU/ml | 0.75 log10CFU/ml | 0.46 log10CFU/ml | 1.24 log10CFU/ml |  | 
2 | 32 µg/mL (≈ 154 µM) | 16 µg/mL (≈ 76.8 µM) | 2 µg/mL (≈ 9.6 µM) | 8 µg/mL (≈ 38.4 µM) | 16 µg/mL (≈ 76.8 µM) | 1 µg/mL (≈ 4.8 µM) | 32 µg/mL (≈ 154 µM) | 16 µg/mL (≈ 76.8 µM) | 32 µg/mL (≈ 154 µM) | 16 µg/mL (≈ 76.8 µM) | 16 µg/mL (≈ 76.8 µM) | 16 µg/mL (≈ 76.8 µM) | 8 µg/mL (≈ 38.4 µM) | 16 µg/mL (≈ 76.8 µM) | CCOCCC(=O)NNc1ccccc1 | 2.1 log10CFU/ml | 1.02 log10CFU/ml | 0.73 log10CFU/ml | 1.42 log10CFU/ml |  | 

Row | Structure (SMILES) | MIC (Acinetobacter baumannii [1]) | MIC (Acinetobacter baumannii [3]) | MIC (Acinetobacter baumannii [5]) | MIC (Acinetobacter baumannii [6]) | MIC (Acinetobacter baumannii [7]) | MIC (Acinetobacter baumannii [8]) | MIC (Acinetobacter baumannii [11]) | MIC (Acinetobacter baumannii [12]) | MIC (Acinetobacter baumannii [13]) | MIC (Acinetobacter baumannii [14]) | MIC (Acinetobacter baumannii [15]) | MIC (Acinetobacter baumannii [16]) | MIC (Acinetobacter baumannii [17]) | MIC (Acinetobacter baumannii [18]) | Activity (Acinetobacter baumannii [2]) | Activity (Acinetobacter baumannii [4]) | Activity (Acinetobacter baumannii [9]) | Activity (Acinetobacter baumannii [10]) | Activity (Acinetobacter baumannii [19]) | Activity (Acinetobacter baumannii [20])
3 | Oc1ccc(Cl)cc1Cc1cc(Cl)ccc1O [DICHLOROPHEN] | 16 µg/mL (≈ 59.5 µM) | 16 µg/mL (≈ 59.5 µM) | 8 µg/mL (≈ 29.7 µM) | 16 µg/mL (≈ 59.5 µM) | 16 µg/mL (≈ 59.5 µM) | 8 µg/mL (≈ 29.7 µM) | 16 µg/mL (≈ 59.5 µM) | 32 µg/mL (≈ 119 µM) | 16 µg/mL (≈ 59.5 µM) | 16 µg/mL (≈ 59.5 µM) | 16 µg/mL (≈ 59.5 µM) | 16 µg/mL (≈ 59.5 µM) | 8 µg/mL (≈ 29.7 µM) | 16 µg/mL (≈ 59.5 µM) |  |  |  |  | >=3 log10CFU/ml | 99.9%
